Test results reported in ChEMBL document CHEMBL5137066, “Discovery of BLU-945, a Reversible, Potent, and Wild-Type-Sparing Next-Generation EGFR Mutant Inhibitor for Treatment-Resistant Non-Small-Cell Lung Cancer” (J Med Chem, 2022).

Tests used:
[1] = molecular target: T1, Epidermal growth factor receptor (Homo sapiens, UniProt P00533, L858R/T790M); experiment: Inhibition of N-terminal GST tagged recombinant human EGFR L858R/T790M (669 to end residues) double mutant expressed in baculovirus infected Sf9 insect cells expression system using 5-FAM-EEPLYINSFPAKKK-CONH peptide as substrate preincubated for 10 mins followed by peptide substrate addition in presence of ATP
T1 sequence (P00533 25-1210 T790M/L858R limits assumed): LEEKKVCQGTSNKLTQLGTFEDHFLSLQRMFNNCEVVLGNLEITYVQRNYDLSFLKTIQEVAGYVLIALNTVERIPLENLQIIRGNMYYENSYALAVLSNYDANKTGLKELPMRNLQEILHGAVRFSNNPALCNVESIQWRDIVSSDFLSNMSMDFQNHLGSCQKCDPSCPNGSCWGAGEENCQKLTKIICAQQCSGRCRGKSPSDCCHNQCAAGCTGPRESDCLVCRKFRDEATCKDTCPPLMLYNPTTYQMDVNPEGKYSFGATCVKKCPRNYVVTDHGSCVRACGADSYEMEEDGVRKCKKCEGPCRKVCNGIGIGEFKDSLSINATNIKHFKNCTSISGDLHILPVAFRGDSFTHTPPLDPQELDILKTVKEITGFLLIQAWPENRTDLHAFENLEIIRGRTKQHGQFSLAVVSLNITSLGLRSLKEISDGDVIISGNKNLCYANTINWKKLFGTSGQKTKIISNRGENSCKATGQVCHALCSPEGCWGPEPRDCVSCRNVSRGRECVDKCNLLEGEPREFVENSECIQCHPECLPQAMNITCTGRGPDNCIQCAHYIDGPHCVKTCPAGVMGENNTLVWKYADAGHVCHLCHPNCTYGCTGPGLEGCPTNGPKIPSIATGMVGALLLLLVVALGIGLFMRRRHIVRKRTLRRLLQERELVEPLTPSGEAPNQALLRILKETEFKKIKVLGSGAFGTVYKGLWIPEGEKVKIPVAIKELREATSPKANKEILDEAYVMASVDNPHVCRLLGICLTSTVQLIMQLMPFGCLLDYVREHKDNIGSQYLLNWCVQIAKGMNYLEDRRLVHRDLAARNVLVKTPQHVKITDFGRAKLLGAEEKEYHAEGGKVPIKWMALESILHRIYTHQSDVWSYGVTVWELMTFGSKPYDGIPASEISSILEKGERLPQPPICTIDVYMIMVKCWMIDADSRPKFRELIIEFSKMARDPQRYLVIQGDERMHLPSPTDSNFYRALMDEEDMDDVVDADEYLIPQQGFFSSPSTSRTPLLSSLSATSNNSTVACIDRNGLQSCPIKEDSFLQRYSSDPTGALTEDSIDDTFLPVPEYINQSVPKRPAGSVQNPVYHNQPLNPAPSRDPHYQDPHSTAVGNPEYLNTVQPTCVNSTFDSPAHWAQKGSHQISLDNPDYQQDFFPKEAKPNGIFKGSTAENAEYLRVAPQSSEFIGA

[2] = (§1) Inhibition of N-terminal GST tagged recombinant human EGFR L858R/T790M/C790S (668 to end residues) triple mutant expressed in baculovirus infected Sf9 insect cells using 5-FAM-EEPLYINSFPAKKK-CONH peptide as substrate preincubated for 10 mins followed by peptide substrate addition in presence of ATP
[3] = molecular target: T1, Epidermal growth factor receptor; experiment: Inhibition of EGF stimulated EGFR L858R/T790M double mutant phosphorylation in human NCI-H1975 cells preincubated for 4 to 5 hrs followed by EGF stimulation for 10 mins by AlphaLISA method; type: cell-based
[4] = as §1, with “ex19del (746 to 750)/ L858R/C790S” for “L858R/T790M/C790S”, “cells expression system” for “cells”
[5] = molecular target: T2, Epidermal growth factor receptor (Homo sapiens, UniProt P00533); experiment: Inhibition of N-terminal GST tagged recombinant wild type human EGFR expressed in baculovirus infected Sf9 insect cells expression system using 5-FAM-EEPLYINSFPAKKK-CONH peptide as substrate preincubated for 10 mins followed by peptide substrate addition in presence of ATP
T2 sequence (P00533 whole entry): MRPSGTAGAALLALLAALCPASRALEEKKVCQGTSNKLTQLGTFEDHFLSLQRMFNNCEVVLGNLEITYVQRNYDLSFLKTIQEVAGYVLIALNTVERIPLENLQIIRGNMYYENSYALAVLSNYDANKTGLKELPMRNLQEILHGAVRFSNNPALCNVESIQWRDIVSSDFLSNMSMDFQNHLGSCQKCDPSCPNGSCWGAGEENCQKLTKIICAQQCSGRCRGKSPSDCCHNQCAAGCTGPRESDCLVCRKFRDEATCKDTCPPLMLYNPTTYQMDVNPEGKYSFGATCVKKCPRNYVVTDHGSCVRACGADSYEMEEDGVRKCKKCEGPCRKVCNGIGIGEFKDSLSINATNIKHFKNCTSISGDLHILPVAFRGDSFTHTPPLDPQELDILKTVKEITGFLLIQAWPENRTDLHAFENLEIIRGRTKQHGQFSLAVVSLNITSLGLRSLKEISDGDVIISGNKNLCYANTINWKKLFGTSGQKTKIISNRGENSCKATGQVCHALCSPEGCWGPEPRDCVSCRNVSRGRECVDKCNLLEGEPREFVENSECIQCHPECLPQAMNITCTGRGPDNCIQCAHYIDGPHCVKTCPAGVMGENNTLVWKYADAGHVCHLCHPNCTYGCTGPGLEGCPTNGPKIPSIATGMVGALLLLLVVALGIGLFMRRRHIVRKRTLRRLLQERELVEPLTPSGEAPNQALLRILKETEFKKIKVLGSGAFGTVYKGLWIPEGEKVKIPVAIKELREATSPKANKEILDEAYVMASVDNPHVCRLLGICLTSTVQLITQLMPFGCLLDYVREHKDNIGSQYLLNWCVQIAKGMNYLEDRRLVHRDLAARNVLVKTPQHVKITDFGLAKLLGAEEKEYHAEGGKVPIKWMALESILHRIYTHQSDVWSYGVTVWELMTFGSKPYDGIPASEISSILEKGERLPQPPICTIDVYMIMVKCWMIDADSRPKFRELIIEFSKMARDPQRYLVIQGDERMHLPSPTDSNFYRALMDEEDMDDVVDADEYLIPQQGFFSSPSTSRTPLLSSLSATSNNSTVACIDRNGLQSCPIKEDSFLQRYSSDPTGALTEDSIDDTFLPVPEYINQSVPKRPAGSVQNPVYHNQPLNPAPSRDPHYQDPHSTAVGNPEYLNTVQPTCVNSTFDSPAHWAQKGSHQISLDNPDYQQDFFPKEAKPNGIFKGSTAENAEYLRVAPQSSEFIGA

[6] = molecular target: T2, Epidermal growth factor receptor; experiment: Inhibition of wild type EGFR in human A-431 cells preincubated for 4 to 5 hrs followed by EGF stimulation for 10 mins by AlphaLISA method; type: cell-based
[7] = Apparent permeability across apical to basolateral side in MDCK-MDR1 cells; type: ADME, cell-based, Canis lupus familiaris; conditions: dog
[8] = Efflux ratio of apparent permeability in MDCK-MDR1 cells; type: ADME, cell-based, Canis lupus familiaris; conditions: dog
[9] = Intrinsic clearance in human liver microsomes in presence of NADPH; type: ADME, Microsome
In short: (§2)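 Intrinsic clearance measured in isolated liver microsomes of each species with NADPH, expressed in μL/min/mg.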

[10] = Intrinsic clearance in cynomolgus monkey liver microsomes in presence of NADPH; type: ADME, Macaca fascicularis, Microsome; in short: as §2
[11] = Intrinsic clearance in human hepatocytes assessed per million cells; type: ADME, cell-based, Hepatocyte
In short: (§3)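 Intrinsic clearance measured in isolated hepatocytes of each species, expressed in μL/min/million cells.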

[12] = Intrinsic clearance in cynomolgus monkey hepatocytes assessed per million cells; type: ADME, cell-based, Macaca fascicularis, Hepatocyte; in short: as §3
[13] = Intrinsic clearance in human liver microsomes; type: ADME, Microsome; conditions: for Microsomal intrinsic clearance: microsomes
[14] = Clearance in Sprague-Dawley rat at 1 mg/kg, iv; type: ADME, organism-based; conditions: in vivo
In short: (§4)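 Sprague–Dawley rats (n = 3), single IV bolus of 1 mg/kg in 10% DMSO, 10% solutol, 80% of a 20% HP-β-CD solution (in water or in saline, depending on compound). Clearance is plasma clearance after the IV bolus.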

[15] = Half life in Sprague-Dawley rat at 1 mg/kg, iv; type: ADME, organism-based; conditions: in vivo; in short: as §4
[16] = Oral bioavailability in Sprague-Dawley rat at 5 mg/kg; type: ADME, organism-based; conditions: in vivo
In short: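 Sprague–Dawley rats (n = 3) received 1 mg/kg IV and 5 mg/kg PO. IV vehicle was 10% DMSO/10% solutol/80% (20% HP-β-CD). PO vehicle was a suspension in 20% solutol in 0.5% MC in water, or a solution matching the IV vehicle, depending on compound.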

[17] = Intrinsic clearance in rat liver microsomes in presence of NADPH; type: ADME, Microsome; in short: as §2
[18] = Intrinsic clearance in dog liver microsomes in presence of NADPH; type: ADME, Canis lupus familiaris, Microsome; in short: as §2
[19] = Intrinsic clearance in rat hepatocytes assessed per million cells; type: ADME, cell-based, Hepatocyte; in short: as §3
[20] = Intrinsic clearance in dog hepatocytes assessed per million cells; type: ADME, cell-based, Canis lupus familiaris, Hepatocyte; in short: as §3
[21] = Clearance in cynomolgus monkey at 0.5 mg/kg,iv; type: ADME, organism-based, Macaca fascicularis; conditions: in vivo
In short: (§5)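 Cynomolgus monkeys given a single IV bolus of 0.5 mg/kg in 5% DMSO + 5% kolliphor HS 15 + 90% saline. Clearance is plasma clearance after the bolus.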

[22] = Half life in cynomolgus monkey at 0.5 mg/kg, iv; type: ADME, organism-based, Macaca fascicularis; conditions: in vivo; in short: as §5
[23] = Unbound clearance in cynomolgus monkey assessed as clearance/free fraction ratio at 0.5 mg/kg, iv; type: ADME, organism-based, Macaca fascicularis; conditions: in vivo
In short: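 Cynomolgus monkey, 0.5 mg/kg IV bolus in 5% DMSO/5% kolliphor HS 15/90% saline. Unbound clearance = in vivo plasma clearance divided by the free fraction. Free fraction comes from plasma protein binding measured by ultracentrifugation.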

Structure (SMILES)	IC50 [1]	IC50 [2]	IC50 [3]	IC50 [4]	IC50 [5]	IC50 [6]	Microsomal intrinsic clearance [13]	further results
COCC1CN(c2ncc(C(C)C)c3cc(Nc4ccnc(N5CC[C@@H](O)[C@@](C)(F)C5)n4)ncc23)C1	11 nM	25 nM	40 nM	24 nM				
CC(C)c1cnc(N2C[C@H](CS(C)(=O)=O)[C@H]2C)c2cnc(Nc3ccnc(N4CC[C@@H](O)[C@@](C)(F)C4)n3)cc12	0.2 nM		1.7 nM		270 nM	781 nM		Papp [7]: 5 10^-6 cm/s; efflux ratio [8]: 16
CC[C@]1(F)CN(c2nccc(Nc3cc4c(C(C)C)ccc(N5C[C@H](CS(C)(=O)=O)[C@H]5C)c4cn3)n2)CC[C@H]1O	0.5 nM	0.4 nM	1.8 nM		761 nM	709 nM		Papp [7]: 6 10^-6 cm/s; efflux ratio [8]: 4; CLH [9]: 5.9 µL/min/mg; CLH [10]: 192 µL/min/mg; CLH [11]: 48 µL/min; CLH [12]: 204 uL/min/10^6 cells
CC(C)c1cnc(N2CCC2)c2cnc(Nc3ccnc(N4CC[C@@H](O)[C@@](C)(F)C4)n3)cc12	2.1 nM	12 nM	20 nM	9.1 nM		8670 nM	106 µL/min/mg	
CC(C)c1cnc(N2CC(O)C2)c2cnc(Nc3ccnc(N4CC[C@@H](O)[C@@](C)(F)C4)n3)cc12	3.6 nM	11 nM	41 nM	8.1 nM	5520 nM		43 µL/min/mg	
CC(C)c1ccc(N2C[C@H](CS(C)(=O)=O)[C@H]2C)c2cnc(Nc3ccnc(N4CC[C@@H](O)[C@@](C)(F)C4)n3)cc12								Papp [7]: 9 10^-6 cm/s; clearance [14]: 25 mL/min/kg; half-life [15]: 1.3 h; F [16]: 50%; CLH [9]: 7.2 µL/min/mg; CLH [17]: 43 µL/min/mg; CLH [18]: 20 µL/min/mg; CLH [10]: 55 µL/min/mg; CLH [11]: 41 µL/min; CLH [19]: 33 µL/min; CLH [20]: 21 µL/min; clearance [21]: 31.8 mL/min/kg; half-life [22]: 2.9 h
CNc1ncc(C(C)C)c2cc(Nc3ccnc(N4CC[C@@H](O)[C@@](C)(F)C4)n3)ncc12							31 µL/min/mg	
CC(C)c1nnc(N2CC[C@H]2C)c2cnc(Nc3ccnc(N4CC[C@@H](O)[C@@](C)(F)C4)n3)cc12	16 nM	12.7 nM	25 nM	9.6 nM	8170 nM		96 µL/min/mg	
CC(C)c1cnc(N2CC(C(=O)N(C)C)C2)c2cnc(Nc3ccnc(N4CC[C@@H](O)[C@@](C)(F)C4)n3)cc12							102 µL/min/mg	
CNC(=O)C1CN(c2ncc(C(C)C)c3cc(Nc4ccnc(N5CC[C@@H](O)[C@@](C)(F)C5)n4)ncc23)C1	1 nM	1.1 nM	32 nM	3.4 nM				
CC(C)c1ncc(N2CC[C@H]2C)c2cnc(Nc3ccnc(N4CC[C@@H](O)[C@@](C)(F)C4)n3)cc12	2.2 nM	9 nM	23 nM	6 nM	3420 nM		159 µL/min/mg	
COC1CN(c2ncc(C(C)C)c3cc(Nc4ccnc(N5CC[C@@H](O)[C@@](C)(F)C5)n4)ncc23)C1	3.4 nM	7.2 nM	24 nM	6.3 nM			91 µL/min/mg	
CC(C)c1cnc(N2CC(CS(C)(=O)=O)C2)c2cnc(Nc3ccnc(N4CC[C@@H](O)[C@@](C)(F)C4)n3)cc12							9.6 µL/min/mg	clearance [14]: 67 mL/min/kg; half-life [15]: 1.6 h; F [16]: 2%
CC(C)c1cnc(N2CC[C@@H]2C)c2cnc(Nc3ccnc(N4CC[C@@H](O)[C@@](C)(F)C4)n3)cc12	106 nM	113 nM	210 nM	110 nM				
CNC(=O)c1cnc(Nc2ccnc(N3CC[C@@H](O)[C@@H](F)C3)n2)cc1NC(C)C	99 nM	105 nM	420 nM		> 10000 nM	> 25000 nM	9.1 µL/min/mg	
CC(C)c1cnc(N2CCCC2)c2cnc(Nc3ccnc(N4CC[C@@H](O)[C@@](C)(F)C4)n3)cc12		21.5 nM	52 nM	23 nM			65 µL/min/mg	
CC(C)c1ccc(N2C[C@H](CS(C)(=O)=O)[C@H]2C)c2cnc(Nc3ccnc(N4CC[C@@](C)(O)[C@@H](F)C4)n3)cc12	0.4 nM	0.5 nM	3.8 nM		1090 nM	1210 nM		Papp [7]: 5 10^-6 cm/s; efflux ratio [8]: 3; CLH [9]: 5.1 µL/min/mg; CLH [10]: 23 µL/min/mg; CLH [11]: 3.2 µL/min; CLH [12]: 1.5 uL/min/10^6 cells; clearance [21]: 8.8 mL/min/kg; Ratio [23]: 170; half-life [22]: 4.8 h
CC(C)c1cnc(N2C[C@H](O)[C@H]2C)c2cnc(Nc3ccnc(N4CC[C@@H](O)[C@@](C)(F)C4)n3)cc12							25 µL/min/mg	
CO[C@@H]1[C@H](O)CN(c2nccc(Nc3cc4c(C(C)C)ccc(N5C[C@H](CS(C)(=O)=O)[C@H]5C)c4cn3)n2)CC1(F)F	0.7 nM		2.6 nM		810 nM	191 nM		Papp [7]: 8 10^-6 cm/s; efflux ratio [8]: 2; CLH [9]: 19 µL/min/mg; CLH [10]: 25 µL/min/mg; CLH [11]: 16 µL/min; CLH [12]: 49 uL/min/10^6 cells; clearance [21]: 9.1 mL/min/kg; Ratio [23]: 294; half-life [22]: 4.5 h
CC(C)c1ncc(N2C[C@H](O)[C@H]2C)c2cnc(Nc3ccnc(N4CC[C@@H](O)[C@@](C)(F)C4)n3)cc12	1.8 nM	10 nM	13 nM	8.1 nM	4190 nM		45 µL/min/mg	
CNC(=O)c1cnc(Nc2ccnc(N3CCC(O)CC3)n2)cc1NC(C)C	290 nM	266 nM	914 nM		> 10000 nM	> 25000 nM	4 µL/min/mg	
CC(C)c1cnc(N2CC[C@H]2C)c2cnc(Nc3ccnc(N4CC[C@@H](O)[C@@](C)(F)C4)n3)cc12	0.3 nM		7 nM	0.8 nM	7290 nM	9960 nM	80 µL/min/mg	
CC(C)c1ccc(N2C[C@H](O)[C@H]2C)c2cnc(Nc3ccnc(N4CC[C@@H](O)[C@@](C)(F)C4)n3)cc12	0.5 nM	7.5 nM	19 nM	5.5 nM	2220 nM		17 µL/min/mg	
CC(C)c1cnc(N2CC(C#N)C2)c2cnc(Nc3ccnc(N4CC[C@@H](O)[C@@](C)(F)C4)n3)cc12		5.3 nM	17 nM	4.8 nM	3400 nM		85 µL/min/mg	
CNc1ncc(C(C)C)c2cc(Nc3ccnc(N4CC[C@@H](O)[C@@H](F)C4)n3)ncc12	50 nM	46 nM	67 nM		> 10000 nM	> 25000 nM		microsomal CLint ([13]; liver microsomes, read-out: CLH): 19.1 µL/min/mg
CC(C)c1ccc(N2CC(CS(C)(=O)=O)C2)c2cnc(Nc3ccnc(N4CC[C@@H](O)[C@@](C)(F)C4)n3)cc12								Papp [7]: 17 10^-6 cm/s; clearance [14]: 20 mL/min/kg; half-life [15]: 3 h; F [16]: 85%
